How the values were obtained:
[1] = biological target: T1, Transient receptor potential cation channel subfamily V member 1 (Homo sapiens, UniProt Q8NER1); test: Antagonist activity at human TRPV1 expressed in CHO cells assessed as inhibition of capsaicin-induced activity by FLIPR assay; assay type: cell-based
[2] = biological target: T1, Transient receptor potential cation channel subfamily V member 1; test: Antagonist activity at human TRPV1 expressed in CHO cells assessed as inhibition of N-arachidonoyl dopamine-induced activity by FLIPR assay; assay type: cell-based
Mus musculus [3] = test: Analgesic activity in mouse assessed as inhibition of formalin-induced response at 0.3 mg/kg, po; assay type: functional
Outline: (§1)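 Formalin test in mice after oral dosing. Values are tabulated as MPE and described as % inhibition of the nociceptive response.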

Mus musculus [4] = test: Analgesic activity in mouse assessed as inhibition of formalin-induced response at 0.1 mg/kg, po; assay type: functional; outline: as §1
[5] = biological target: T1, Transient receptor potential cation channel subfamily V member 1; test: Antagonist activity at human TRPV1 expressed in CHO cells assessed as inhibition of heat at 45 degC-induced activity by FLIPR assay; assay type: cell-based
Mus musculus [6] = test: Inhibition in capsaicin-induced hypothermia in mouse at 0.3 mg/kg, po 15 min before capsaicin challenge measured 30 mins post capsaicin treatment; assay type: functional
[7] = biological target: T1, Transient receptor potential cation channel subfamily V member 1; test: Antagonist activity at human TRPV1 expressed in CHO cells assessed as inhibition of pH-induced activity by FLIPR assay; assay type: cell-based
Mus musculus [8] = test: Analgesic activity in mouse assessed as inhibition of formalin-induced response at 1 mg/kg, po; assay type: functional; outline: as §1
Mus musculus [9] = test: Inhibition in capsaicin-induced hypothermia in mouse compound dosed orally before capsaicin challenge measured 30 mins post capsaicin treatment; assay type: functional, organism-based
Mus musculus [10] = test: Inhibition in capsaicin-induced hypothermia in mouse at 10 mg/kg, po 15 min before capsaicin challenge measured 30 mins post capsaicin treatment; assay type: functional
Mus musculus [11] = test: Inhibition in capsaicin-induced hypothermia in mouse at 0.1 mg/kg, po 15 min before capsaicin challenge measured 30 mins post capsaicin treatment; assay type: functional
Mus musculus [12] = test: Inhibition in capsaicin-induced hypothermia in mouse at 1 mg/kg, po 15 min before capsaicin challenge measured 30 mins post capsaicin treatment; assay type: functional

T1 sequence (Q8NER1 whole entry): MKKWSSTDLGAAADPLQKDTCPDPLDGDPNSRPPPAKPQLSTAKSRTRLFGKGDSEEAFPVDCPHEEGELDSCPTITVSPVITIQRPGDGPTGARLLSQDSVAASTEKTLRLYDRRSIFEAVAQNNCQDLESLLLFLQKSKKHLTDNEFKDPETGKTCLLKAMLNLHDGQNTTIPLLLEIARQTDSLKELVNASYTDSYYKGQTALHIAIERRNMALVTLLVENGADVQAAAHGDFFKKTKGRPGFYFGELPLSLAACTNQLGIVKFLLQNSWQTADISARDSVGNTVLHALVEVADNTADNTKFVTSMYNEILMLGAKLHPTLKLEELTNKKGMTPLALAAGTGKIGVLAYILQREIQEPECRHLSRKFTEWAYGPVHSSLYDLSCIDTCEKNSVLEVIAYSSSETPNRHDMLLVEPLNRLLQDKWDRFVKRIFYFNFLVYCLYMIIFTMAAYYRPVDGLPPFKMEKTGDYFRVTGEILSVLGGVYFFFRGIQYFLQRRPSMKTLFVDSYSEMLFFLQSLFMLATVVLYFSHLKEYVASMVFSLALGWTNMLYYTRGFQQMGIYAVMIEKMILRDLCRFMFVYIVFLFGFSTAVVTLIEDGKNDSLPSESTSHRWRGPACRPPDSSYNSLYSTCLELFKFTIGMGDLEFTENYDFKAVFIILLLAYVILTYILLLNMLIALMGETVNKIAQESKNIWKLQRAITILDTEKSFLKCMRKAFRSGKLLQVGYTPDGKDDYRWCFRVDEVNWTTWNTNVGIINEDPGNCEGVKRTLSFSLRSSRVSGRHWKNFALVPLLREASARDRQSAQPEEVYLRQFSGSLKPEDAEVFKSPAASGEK

Q: Which Ki ([1]; read-out: Ki) does the source give for `CC(C(=O)NCc1ncc(C(F)(F)F)cc1N1CCCCC1)c1ccc(NS(C)(=O)=O)c(F)c1` (stereo not drawn) here?
A: Its Ki is 28.6 nM.

Q: `CCCCCCOc1nc(C(F)(F)F)cc(C)c1CNC(=O)C(C)c1ccc(NS(C)(=O)=O)c(F)c1` (stereo not drawn) was tested. Which Ki ([1]; read-out: Ki) did it give?
A: Its Ki is 100 nM.

Q: How did the Ki ([1]; read-out: Ki) turn out when `CC1CC(C)CN(c2nc(C(F)(F)Cl)ccc2CNC(=O)C(C)c2ccc(NS(C)(=O)=O)c(F)c2)C1` (mixture of isomers) was run?
A: The Ki was 1 nM.

Q: Which Ki ([1]; read-out: Ki) does the source give for `CC1CCN(c2nc(C3CC3)ccc2CNC(=O)C(C)c2ccc(NS(C)(=O)=O)c(F)c2)CC1` (stereo not drawn) here?
A: Its Ki is 0.9 nM.

Q: For `CC(C(=O)NCc1ccc(C(F)(F)Cl)nc1SC1CCCCC1)c1ccc(NS(C)(=O)=O)c(F)c1` (stereo not drawn), which Ki ([1]; read-out: Ki) is on record?
A: Its Ki is 3 nM.

Q: With `CCCCOc1nc(C(F)(F)Cl)ccc1CNC(=O)C(C)c1ccc(NS(C)(=O)=O)c(F)c1` (stereo not drawn) as the compound, how does the Ki [2] read?
A: Its Ki is 0.02 nM.

Q: And the MPE (Mus musculus [3])?
A: The MPE was 73%.

Q: And the MPE (Mus musculus [4])?
A: Its MPE is 56%.

Q: What about the IC50 [5] of the same compound?
A: The IC50 was 7 nM.

Q: What about the Ki ([1]; read-out: Ki) of the same compound?
A: The Ki was 0.3 nM.

Q: What about the inhibition in vivo at 0.3 mg/kg (Mus musculus [6]) of the same compound?
A: The inhibition in vivo at 0.3 mg/kg was 43%.

Q: And the IC50 [7]?
A: Its IC50 is 8.3 nM.

Q: How did the Ki ([1]; cho) turn out when `CC(C(=O)NCc1ncc(C(F)(F)F)cc1N1CCCC1)c1ccc(NS(C)(=O)=O)c(F)c1` (stereo not drawn) was run?
A: The Ki was “Not Active”.

Q: For `CC(C(=O)NCc1ccc(C(F)(F)Cl)nc1N1CCCCCC1)c1ccc(NS(C)(=O)=O)c(F)c1` (stereo not drawn), which Ki ([1]; read-out: Ki) is on record?
A: The Ki was 0.5 nM.

Q: Which results are given for `CC(C(=O)NCc1ccc(C(F)(F)Cl)nc1OC1CCCC1)c1ccc(NS(C)(=O)=O)c(F)c1` (stereo not drawn)?
A: MPE (Mus musculus [8]): 15%; Ki [2]: 0.04 nM; MPE (Mus musculus [3]): 29%; inhibition (Mus musculus [9]): Dose-dependent effect; inhibition in vivo at 10 mg/kg (Mus musculus [10]): 92%; IC50 [5]: 19.3 nM; inhibition in vivo at 0.1 mg/kg (Mus musculus [11]): 23%; inhibition in vivo at 0.3 mg/kg (Mus musculus [6]): 41%; inhibition in vivo at 1 mg/kg (Mus musculus [12]): 60%

Q: With `CC(C(=O)NCc1ccc(C2CC2)nc1N1CCCCC1)c1ccc(NS(C)(=O)=O)c(F)c1` (stereo not drawn) as the compound, how does the Ki ([1]; read-out: Ki) read?
A: The Ki was 1.1 nM.

Q: Which results are given for `CC1CCN(c2nc(C(F)(F)F)ccc2CNC(=O)C(C)c2ccc(NS(C)(=O)=O)c(F)c2)CC1` (stereo not drawn)?
A: Ki [2]: 0.02 nM; IC50 [7]: 15.8 nM

Q: With `CC(C(=O)NCc1ccc(C(F)(F)Cl)nc1N1CCCCC1)c1ccc(NS(C)(=O)=O)c(F)c1` (stereo not drawn) as the compound, how does the Ki ([1]; read-out: Ki) read?
A: Its Ki is 1.3 nM.

Q: For `CC1CCN(c2nc(-c3ccc(F)cc3)ccc2CNC(=O)C(C)c2ccc(NS(C)(=O)=O)c(F)c2)CC1` (stereo not drawn), which Ki ([1]; read-out: Ki) is on record?
A: The Ki was 59 nM.

Source: ChEMBL document CHEMBL3407481, “Pyridine C-region analogs of 2-(3-fluoro-4-methylsulfonylaminophenyl)propanamides as potent TRPV1 antagonists” (Eur J Med Chem, 2015)
